Measurements from different studies.
Protocols differ between the studies behind these lines. Converted amounts (≈) assume the structure as drawn.

SMILES	tested on	test	system	conditions	endpoint	value
Cc1cccc(N(O)N=Nc2ccc(S(=O)(=O)Nc3cc(C)on3)cc2)c1		ABTS scavenging		300 µg/mL	inhibition	90.2%
O=C(N[C@H](CO)[C@H](O)c1ccc([N+](=O)[O-])cc1)C(Cl)Cl	Aliivibrio fischeri	microbial growth			MIC90	3.9 µg/mL (≈ 12.1 µM)
COc1ccc(-c2ccc(-c3ccc(C(=N)N)nc3)s2)cc1Cl	SF-268	cell growth or viability, SRB			GI50	1810 nM
Cc1ccc(N(O)N=Nc2ccc(S(=O)(=O)Nc3cc(C)on3)cc2)cc1		ABTS scavenging		20 µg/mL	inhibition	17.2%
O=C(O)CCc1cccc(Oc2ccc(-c3noc(-c4ccc(O)cc4)n3)cc2)c1	Clostridioides difficile	microbial growth, broth dilution		48 h	MIC	8 µg/mL (≈ 19.9 µM)
Cc1ccc(C)n1-c1ccc(-c2nnc(-c3ccc(Br)cc3)[nH]2)cc1	Saccharomyces cerevisiae	microbial growth, broth dilution	ATCC9763		MIC	4 µg/mL (≈ 10.2 µM)
COc1ccnc(COc2ccc(NC(=O)Nc3ccc(F)cc3)cc2)c1OC	L02	cell growth or viability, MTT		72 h	IC50	> 100000 nM
Nc1ccc(-c2nc(-c3ccc(Oc4ccccc4)cc3)no2)cc1	Clostridioides difficile	microbial growth, broth dilution		48 h	MIC	> 50 µg/mL
O=C1O[C@H]([C@@H](O)CO)C(O)=C1O		ABTS scavenging		60 µg/mL	inhibition	49.9%
CCN(CC)CCNC(=O)c1c(C)[nH]c(/C=C2\C(=O)Nc3ccc(F)cc32)c1C	BaF3	cell growth or viability, ATP luminescence		72 h	GI50	1420 nM
Cl.NCCc1cccc(Oc2ccc(-c3noc(-c4ccc(O)cc4)n3)cc2)c1	Clostridioides difficile	microbial growth, broth dilution		48 h	MIC	4 µg/mL
COc1c(C)cnc(COc2ccc(NC(=O)Nc3cccc(C(F)(F)F)c3)cc2)c1C	L02	cell growth or viability, MTT		72 h	IC50	> 100000 nM
O=C(Nc1cc(F)c(F)c(F)c1)c1ccc(F)c(S(=O)(=O)NCc2cccc(B(O)O)c2)c1	Hepatitis B virus	viral replication, inhibitor, qPCR	HePAD38	6 days	EC50	920 nM
